Screens as filed in PubChem.
CHRM5 antagonist – CHRM5 antagonism in calcium assay. P08912. CHO-hM5 cells, Fluo-8 calcium fluorescence, ACh EC80. inhibition, % at 3 µM. 360,000 tested, 0.59% active;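 active means inhibition above a per-plate cutoff, the mean of that plate's test compounds plus 3 SD, cut at about 27% in these data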;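 further: 0% = acetylcholine EC80 with DMSO and 100% = DMSO without agonist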
Target sequence (P08912 whole entry, looked up): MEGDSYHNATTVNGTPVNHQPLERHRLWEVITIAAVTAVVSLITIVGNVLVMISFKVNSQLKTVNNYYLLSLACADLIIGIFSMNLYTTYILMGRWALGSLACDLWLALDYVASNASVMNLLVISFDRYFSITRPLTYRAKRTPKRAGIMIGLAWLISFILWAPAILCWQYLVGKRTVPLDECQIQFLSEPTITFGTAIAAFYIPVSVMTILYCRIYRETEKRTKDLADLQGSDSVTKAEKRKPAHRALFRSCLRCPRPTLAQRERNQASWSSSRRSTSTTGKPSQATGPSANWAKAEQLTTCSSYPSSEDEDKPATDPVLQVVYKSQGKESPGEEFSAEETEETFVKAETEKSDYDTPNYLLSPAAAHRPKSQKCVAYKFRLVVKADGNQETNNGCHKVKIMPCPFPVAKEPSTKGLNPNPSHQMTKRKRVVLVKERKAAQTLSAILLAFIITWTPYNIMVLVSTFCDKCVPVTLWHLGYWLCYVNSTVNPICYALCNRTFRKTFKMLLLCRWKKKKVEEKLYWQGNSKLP
CHRM4 PAM – positive allosteric modulators of human muscarinic M4 receptor; P08173; activation, % at 3 µM; 360,000 tested, 0.4% active; AID 624126; CHO-K1 hM4/Gqi5, Fluo-8 calcium fluorescence, ACh EC20; 0% = ACh EC20, 100% = maximal ACh;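 active means activation above its plate's cutoff, the mean activation of sample wells plus 3 SD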
CHRM4 antagonist – CHRM4 antagonism in calcium assay; CHO-hM4 cells, ACh EC80, Fluo-8 calcium fluorescence; inhibition, % at 3 µM; 360,000 tested, 0.73% active; AID 624125;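 active means inhibition above its plate's cutoff, the mean inhibition of sample wells plus 3 SD, cut at about 27% in these data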;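 further: 0% = acetylcholine EC80 with DMSO and 100% = DMSO without agonist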
CHRM5 PAM – CHRM5 positive allosteric modulation; CHO-K1 hM5, Fluo-8 calcium, ACh EC20 PAM; 0% = ACh EC20, 100% = ACh EC100; activation, % at 3 µM; 360,000 tested, 0.3% active; AID 624038;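 active means activation above the run cutoff, the mean activation of all test compounds plus 3 SD, cut at about 18% in these data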
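System: CHO-K1 hM5 cells. Reagent: acetylcholine, EC20 level. Compound dosing: single dose, 3 µM nominal final test concentration. Timing: Post-acetylcholine fluorescence recording 140 s. Detection: Fluo-8 calcium fluorescence. Read-out: % activation, ACh-normalized. Benchmarks: ACh EC20 and EC100 wells. Repeats: singlicate, one well per test compound.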
CHRM4 agonist – agonists of human muscarinic M4 receptor (CHRM4); activation, % at 3 µM; P08173; CHO-K1 hM4/Gqi5, Fluo-8 calcium fluorescence; vehicle 0%, full acetylcholine response 100%; AID 624127; 360,000 tested, 0.14% active;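 active means activation above the run mean over all test wells plus 3 SD, cut at about 32% in these data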;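 further: peak over basal fluorescence ratio per well then scaled between controls; 0% = DMSO wells and 100% = acetylcholine at EC100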
CHRM5 agonist – CHRM5 agonism in calcium assay; P08912; CHO-K1 hM5 cells, Fluo-8 calcium fluorescence; 0% DMSO wells, 100% maximal acetylcholine response; activation, % at 3 µM; 360,000 tested, 0.19% active; AID 624037;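 active means activation above the run's mean over test compounds plus 3 SD, cut at about 23% in these data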;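 further: signal is peak over basal fluorescence ratio across the kinetic read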
An asterisk follows results filed as active; ! = not active in a repeat. Hits are enriched below; roughly 1.8% of the tested compounds scored in any of these assays.

What do the screens show for `O=C(NCCN1CCCC1)c1ccc(Cn2c(=S)[nH]c3cc4c(cc3c2=O)OCO4)cc1`?
CHRM5 antagonist: 12; CHRM4 PAM: -8; CHRM4 antagonist: -6; CHRM5 PAM: -15; CHRM4 agonist: 1; CHRM5 agonist: 28*

What do the screens show for `Cc1ccc(F)cc1NC(=O)c1sc2ncn(CC(=O)N3CCN(c4ccccn4)CC3)c(=O)c2c1C`?
CHRM5 antagonist: 7; CHRM4 PAM: -1; CHRM4 antagonist: -5; CHRM5 PAM: 1; CHRM4 agonist: 1; CHRM5 agonist: -4

How did CC(=O)COc1ccccc1OC(=O)c1ccco1 do in these assays?
CHRM5 antagonist: 0; CHRM4 PAM: 2; CHRM4 antagonist: 5; CHRM5 PAM: 3; CHRM4 agonist: 0; CHRM5 agonist: -2

Results for CN(c1ccccc1)S(=O)(=O)c1ccc(Cl)c(C(=O)OCC(=O)c2c(N)n(C)c(=O)n(C)c2=O)c1 ?
CHRM5 antagonist: 21; CHRM4 PAM: -15; CHRM4 antagonist: 11; CHRM5 PAM: -30; CHRM4 agonist: 18; CHRM5 agonist: -4

Results for COc1ccc(N(CC(=O)NCc2ccc(Cl)cc2)S(=O)(=O)c2ccccc2[N+](=O)[O-])c(OC)c1 ?
CHRM5 antagonist: -2; CHRM4 PAM: -11; CHRM4 antagonist: 4; CHRM5 PAM: 0; CHRM4 agonist: 6; CHRM5 agonist: 9

Results for NN=C1c2ccccc2C(=O)C1C(=O)C(c1ccccc1)c1ccccc1 (configuration not stated) ?
CHRM5 antagonist: 38*; CHRM4 PAM: -8; CHRM4 antagonist: 22; CHRM5 PAM: -24; CHRM4 agonist: 13; CHRM5 agonist: 56*

Results for O=C(C=Cc1ccccn1)c1ccccc1O ?
CHRM5 antagonist: 7; CHRM4 PAM: 1; CHRM4 antagonist: 1; CHRM5 PAM: 10; CHRM4 agonist: 2; CHRM5 agonist: 6

What do the screens show for `O=S(=O)(Nc1cccc2ncccc12)c1cccs1`?
CHRM5 antagonist: 20; CHRM4 PAM: 1; CHRM4 antagonist: 37*; CHRM5 PAM: 1; CHRM4 agonist: 3; CHRM5 agonist: 0

Results for CC(C)(C)NC(=O)CN(C(=O)CN1C(=O)C(=O)c2ccccc21)C(C)(C)C ?
CHRM5 antagonist: 12; CHRM4 PAM: -7; CHRM4 antagonist: 2; CHRM5 PAM: -6; CHRM4 agonist: 1; CHRM5 agonist: 1

What do the screens show for `CCc1ccc(-c2csc(NC(=O)C3CC(=O)N(c4ccc5c(c4)OCCO5)C3)n2)cc1` (configuration not stated)?
CHRM5 antagonist: -1; CHRM4 PAM: 30*; CHRM4 antagonist: -3; CHRM5 PAM: -12; CHRM4 agonist: 5; CHRM5 agonist: 2

How did N#Cc1c2c(c(-n3cnc4ccccc43)n3c1nc1ccccc13)CCC2 do in these assays?
CHRM5 antagonist: 31*; CHRM4 PAM: -1; CHRM4 antagonist: -10; CHRM5 PAM: 47*; CHRM4 agonist: 0; CHRM5 agonist: -1

What do the screens show for `Cc1ccc2cc(C#N)c(SCC(=O)NCC3CCCO3)nc2c1` (configuration not stated)?
CHRM5 antagonist: -6; CHRM4 PAM: 26*; CHRM4 antagonist: -3; CHRM5 PAM: 6; CHRM4 agonist: 1; CHRM5 agonist: -1

How did Cc1sc2ncnc(N3CCC(C(=O)Nc4ccc(S(N)(=O)=O)cc4)CC3)c2c1C do in these assays?
CHRM5 antagonist: 6; CHRM4 PAM: 18; CHRM4 antagonist: 67*; CHRM5 PAM: 3; CHRM4 agonist: 79*; CHRM5 agonist: 1

What do the screens show for `CCc1cc(Cn2nc(-c3ccccc3)cc2C(=O)NCc2cccs2)on1`?
CHRM5 antagonist: 20; CHRM4 PAM: 1; CHRM4 antagonist: 6; CHRM5 PAM: -33; CHRM4 agonist: 12; CHRM5 agonist: -2

How did COc1cc(OC)c(C2C(C#N)=C(N)Oc3cc(C)n(CCCN4CCOCC4)c(=O)c32)cc1OC (configuration not stated) do in these assays?
CHRM5 antagonist: 1; CHRM4 PAM: -4; CHRM4 antagonist: 1; CHRM5 PAM: -1; CHRM4 agonist: 0; CHRM5 agonist: -5

What do the screens show for `Cc1ccc2[nH]c(-c3ccccc3)c(CN3CCCC3)c(=O)c2c1`?
CHRM5 antagonist: -14; CHRM4 PAM: 13; CHRM4 antagonist: -11; CHRM5 PAM: 20*; CHRM4 agonist: 0; CHRM5 agonist: -3

How did COc1ccc(CNC(=O)C2CCN(S(=O)(=O)N3CCCCC3)CC2)c(OC)c1 do in these assays?
CHRM5 antagonist: -13; CHRM4 PAM: 0; CHRM4 antagonist: -3; CHRM5 PAM: -2; CHRM4 agonist: 2; CHRM5 agonist: -2

How did CC(=O)Nc1ccc(NC2=C/C(=N/S(=O)(=O)c3cccs3)c3ccccc3C2=O)cc1 do in these assays?
CHRM5 antagonist: 28*; CHRM4 PAM: -9; CHRM4 antagonist: 11; CHRM5 PAM: -5; CHRM4 agonist: 15; CHRM5 agonist: 3

How did CCOc1ccc(N(C)S(=O)(=O)c2ccc(-c3cc(C)no3)s2)cc1 do in these assays?
CHRM5 antagonist: 4; CHRM4 PAM: -7; CHRM4 antagonist: -5; CHRM5 PAM: -5; CHRM4 agonist: 8; CHRM5 agonist: 0

What do the screens show for `COC(=O)c1ccc(OC(=O)CCS(=O)(=O)c2ccc(C)cc2)cc1`?
CHRM5 antagonist: 5; CHRM4 PAM: -1; CHRM4 antagonist: -2; CHRM5 PAM: -3; CHRM4 agonist: 0; CHRM5 agonist: 1

What do the screens show for `CCOc1ccc(S(=O)(=O)Nc2cccc(C(=O)NCC(c3ccccc3)N(C)C)c2)cc1` (configuration not stated)?
CHRM5 antagonist: 11; CHRM4 PAM: 5; CHRM4 antagonist: -12; CHRM5 PAM: -14; CHRM4 agonist: 16; CHRM5 agonist: -3

What do the screens show for `CCOC(=O)NC(=O)C(/C=N/c1sccc1C(=O)OC)=C(\C)O`?
CHRM5 antagonist: 3; CHRM4 PAM: 2; CHRM4 antagonist: -3; CHRM5 PAM: 1; CHRM4 agonist: 2; CHRM5 agonist: 1

How did Cc1cc(SCC(=O)N2CCCC2=O)nc2c(C)cccc12 do in these assays?
CHRM5 antagonist: -2; CHRM4 PAM: 4; CHRM4 antagonist: -21; CHRM5 PAM: 4; CHRM4 agonist: 3; CHRM5 agonist: -7

How did COc1ccc(CC(=O)OCN2C(=O)c3ccccc3C2=O)cc1 do in these assays?
CHRM5 antagonist: 0; CHRM4 PAM: 11; CHRM4 antagonist: -3; CHRM5 PAM: 4; CHRM4 agonist: 2; CHRM5 agonist: -3

Results for COc1ccc(Nc2ncc(C(=O)N3CCN(Cc4ccccc4)CC3)c3ccccc23)cc1 ?
CHRM5 antagonist: 20; CHRM4 PAM: -28; CHRM4 antagonist: 28*; CHRM5 PAM: -19; CHRM4 agonist: 23; CHRM5 agonist: 4

How did CCCCNc1nnc(CCn2nc(C)c(Br)c2C)s1 do in these assays?
CHRM5 antagonist: 5; CHRM4 PAM: 17; CHRM4 antagonist: -6; CHRM5 PAM: 6; CHRM4 agonist: 0; CHRM5 agonist: -2
